What all share (type): cell-based
Data set [1] addresses T1, Estrogen receptor (Homo sapiens) (UniProt P03372).
T1 sequence (whole entry): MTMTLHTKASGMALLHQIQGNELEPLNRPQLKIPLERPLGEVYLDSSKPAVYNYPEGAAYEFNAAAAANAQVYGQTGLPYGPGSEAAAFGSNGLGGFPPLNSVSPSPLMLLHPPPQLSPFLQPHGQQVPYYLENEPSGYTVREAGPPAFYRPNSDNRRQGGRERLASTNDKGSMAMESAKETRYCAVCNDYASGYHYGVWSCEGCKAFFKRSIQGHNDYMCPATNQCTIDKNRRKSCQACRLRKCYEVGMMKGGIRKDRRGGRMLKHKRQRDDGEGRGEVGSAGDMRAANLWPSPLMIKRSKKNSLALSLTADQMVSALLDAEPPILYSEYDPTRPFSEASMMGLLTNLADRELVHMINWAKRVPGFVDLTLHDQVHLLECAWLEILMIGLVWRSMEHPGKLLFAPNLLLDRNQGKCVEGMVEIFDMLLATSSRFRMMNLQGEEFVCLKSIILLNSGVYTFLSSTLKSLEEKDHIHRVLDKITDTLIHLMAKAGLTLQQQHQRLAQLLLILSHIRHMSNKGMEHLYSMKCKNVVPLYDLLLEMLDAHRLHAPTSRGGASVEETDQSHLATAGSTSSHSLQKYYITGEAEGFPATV
Description: Inhibition of ER-alpha (unknown origin) transcriptional activity expressed in ER-negative human SKBR3 cells coexpressing ERE assessed as change in reporter gene activity after 40 hrs in presence of estradiol relative to control. The conditions noted are these: SK-BR-3. Also noted: concentration or dose not given beside the values. A digest of the protocol: (§1)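 ER-negative SKBR3 cells cotransfected with 3xERE-TATA-luciferase, RST7-ERα and pCMV-β-gal for normalization. […] Scored as >50% decrease or increase at <20, 20–50 or >50 μM, or <20% change. 4-hydroxytamoxifen as antagonist control. Cell death above 50 μM flagged.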

Data set [2] addresses T1, Estrogen receptor (Homo sapiens). Description: Competitive inhibition of ER-alpha (unknown origin)-GRIP1 interaction expressed in human HepG2 cells assessed as change in reporter gene activity after 40 hrs relative to control. On the set-up: concentration or dose not given beside the values. A digest of the protocol:
(§2)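 HepG2 cells transfected with VP16-ERα, Gal4-DBD-fused GRIP1 LxxLL2 peptide and 5xGal4Luc3 reporter. […] Scored as >50% decrease or increase at <20, 20–50 or >50 μM, or <20% change. 4-hydroxytamoxifen as antagonist control. Cell death and precipitation flagged.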

The target is the same in data set [3]. The data set is described as follows: Competitive inhibition of ER-alpha (unknown origin)-GRIP1 interaction expressed in human HepG2 cells assessed as change in reporter gene activity after 40 hrs in presence of estradiol relative to control. On the set-up: concentration or dose not given beside the values. A digest of the protocol: as §2
For data set [4] the target is unchanged. The data set is described as follows: Inhibition of ER-alpha (unknown origin) transcriptional activity expressed in ER-negative human SKBR3 cells coexpressing ERE assessed as change in reporter gene activity after 40 hrs relative to control. Also noted: concentration or dose not given beside the values. The conditions noted are these: SK-BR-3. A digest of the protocol:
as §1

Data set [5] has as its system HepG2. Description: Cytotoxicity against human HepG2 cells expressing ER-alpha coexpressing GRIP1 assessed as cell death at >50 uM in presence of estradiol. A digest of the protocol:
as §2

For data set [6], the target named is T1, Estrogen receptor (Homo sapiens). Description: Competitive inhibition of ER-alpha (unknown origin)-GRIP1 interaction expressed in human HepG2 cells assessed as increase in reporter gene activity at >50 uM after 40 hrs relative to control. On the set-up: scale not given: the % may be the effect or the level left. A digest of the protocol:
as §2

The subject of data set [7] is HepG2. Description: Cytotoxicity against human HepG2 cells expressing ER-alpha coexpressing GRIP1 assessed as cell death at >50 uM. A digest of the protocol:
as §2

Data set [8] concerns the target T1, Estrogen receptor (Homo sapiens). Description: Inhibition of ER-alpha (unknown origin) transcriptional activity expressed in ER-negative human SKBR3 cells coexpressing ERE assessed as increase in reporter gene activity at >50 uM after 40 hrs relative to control. The conditions noted are these: SK-BR-3. On the set-up: scale not given: the % may be the effect or the level left. A digest of the protocol: as §1

Data set [9] has the same target. Description: Competitive inhibition of ER-alpha (unknown origin)-GRIP1 interaction expressed in human HepG2 cells assessed as decrease in reporter gene activity at >50 uM after 40 hrs in presence of estradiol relative to control. Also noted: scale not given: the % may be the effect or the level left. A digest of the protocol: as §2
The target is the same in data set [10]. The data set is described as follows: Inhibition of ER-alpha (unknown origin) transcriptional activity expressed in ER-negative human SKBR3 cells coexpressing ERE assessed as increase in reporter gene activity at <20 uM after 40 hrs relative to control. Also noted: scale not given: the % may be the effect or the level left. The conditions noted are these: SK-BR-3. A digest of the protocol: as §1

The target is the same in data set [11]. Description: Inhibition of ER-alpha (unknown origin) transcriptional activity expressed in ER-negative human SKBR3 cells coexpressing ERE assessed as increase in reporter gene activity at 20 to 50 uM after 40 hrs relative to control. On the set-up: scale not given: the % may be the effect or the level left. The conditions noted are these: SK-BR-3. A digest of the protocol:
as §1

Molecules are shown by their SMILES.

As to `CCCCCCCc1cc(-c2ccc(O)cc2)ccc1OCC(=O)OCC`, the Activity in [1], in data set [2], in data set [3] and in data set [4] was below 20% throughout.
In the case of `CCCCCCCc1cc(-c2ccc(OCC(=O)OCC)c(CCCCCCC)c2)ccc1O`, the Activity in data set [1], in [2], in [3] and in data set [4] was below 20% throughout.
`CCCCCCCc1cc(-c2ccc(OCC(=O)OCC)cc2)ccc1O`: the Activity entry is “Toxic” in data set [5]; above 50% in data set [6]; below 20% in data set [1]; “Toxic” in data set [7]; above 50% in data set [8]; below 20% in data set [3].
With `CCCCCCCc1cc(-c2ccc(OCCN(C)C)cc2)ccc1OCC(=O)OCC`, the Activity in data set [1] is below 20%; in data set [9] it was above 50%; in data set [2], below 20%; in [4] it was below 20%.
Consider `CCOC(=O)COc1ccc(-c2ccc(O)c(Cc3ccc(-c4ccccc4)cc3)c2)cc1Cc1ccc(-c2ccccc2)cc1`, for which the Activity in [1] is below 20%; in data set [2], below 20%; in data set [3] it was below 20%; in [10], above 50%.
For the molecule `CCOC(=O)COc1ccc(-c2ccc(OCCN(C)C)c(Cc3ccc(-c4ccccc4)cc3)c2)cc1Cc1ccc(-c2ccccc2)cc1`, the Activity was below 20% in data set [1], below 20% in data set [2], below 20% in data set [3] and above 50% in [11].
Turning to `CCCCCCCc1cc(-c2ccc(OCC(=O)OCC)cc2)ccc1OCCN(C)C`, the Activity in [6] was above 50%; in [1], below 20%; in data set [8], above 50%; in [3], below 20%.
For the molecule `CCOC(=O)COc1ccc(-c2ccc(O)cc2)cc1CC1CCCCC1`, the Activity in [1] is below 20%; in data set [2], below 20%; in [3] it was below 20%; in data set [10], above 50%.
For the molecule `CCOC(=O)COc1ccc(-c2ccc(O)c(Cc3ccc4ccccc4c3)c2)cc1`, the Activity entry in [5] was “Toxic”; in [6] it was above 50%; in [1], below 20%; in data set [7], “Toxic”; in data set [3], below 20%; in [11], above 50%.
Regarding `CCOC(=O)COc1ccc(-c2ccc(O)c(Cc3ccc4ccccc4c3)c2)cc1Cc1ccc2ccccc2c1`, the Activity is below 20% in [1], above 50% in data set [8], below 20% in data set [2] and below 20% in data set [3].
Regarding `CCOC(=O)COc1ccc(-c2ccc(O)c(CC3CCCCC3)c2)cc1CC1CCCCC1`, the Activity result is “Toxic” in [5]; below 20% in data set [1]; “Toxic” in data set [7]; below 20% in [2]; below 20% in data set [3]; below 20% in [4].
As for `CCOC(=O)COc1ccc(-c2ccc(O)cc2)cc1Cc1ccc2ccccc2c1`, the Activity was below 20% in [1], above 50% in [9], below 20% in data set [2] and below 20% in data set [4].
On to `CCCCCCCc1cc(-c2ccc(OCC(=O)OCC)c(CCCCCCC)c2)ccc1OCCN(C)C`, for which the Activity in data set [6] is above 50%; in data set [1], below 20%; in data set [8] it was above 50%; in [3], below 20%.
Turning to `CCOC(=O)COc1ccc(-c2ccc(O)cc2)cc1Cc1ccc(-c2ccccc2)cc1`, the Activity result in [5] is “Toxic”; in [6], above 50%; in data set [1], below 20%; in data set [7], “Toxic”; in data set [8] it was above 50%; in data set [3], below 20%.

These data come from ChEMBL document CHEMBL3108721, “4,4'-Unsymmetrically substituted 3,3'-biphenyl alpha helical proteomimetics as potential coactivator binding inhibitors” (Bioorg Med Chem, 2014).
